# Data reported in ChEMBL document CHEMBL4725241, “Discovery of BMS-986235/LAR-1219: A Potent Formyl Peptide Receptor 2 (FPR2) Selective Agonist for the Prevention of Heart Failure” (J Med Chem, 2020).
# Calls of active or inactive are those of the source. The rule behind the calls is not given here.
# Tests used:
# fMet-Leu-Phe receptor = biological target: T1, fMet-Leu-Phe receptor (Homo sapiens, UniProt P21462); assay: Agonist activity at human FPR1 expressed in HEK 293 cells co-expressing Galpha15 measured every 1.5 sec for 80 sec by Fluo-4 NW staining based scanning fluorometric method; format: cell-based, HEK293
# T1 sequence (P21462 whole entry): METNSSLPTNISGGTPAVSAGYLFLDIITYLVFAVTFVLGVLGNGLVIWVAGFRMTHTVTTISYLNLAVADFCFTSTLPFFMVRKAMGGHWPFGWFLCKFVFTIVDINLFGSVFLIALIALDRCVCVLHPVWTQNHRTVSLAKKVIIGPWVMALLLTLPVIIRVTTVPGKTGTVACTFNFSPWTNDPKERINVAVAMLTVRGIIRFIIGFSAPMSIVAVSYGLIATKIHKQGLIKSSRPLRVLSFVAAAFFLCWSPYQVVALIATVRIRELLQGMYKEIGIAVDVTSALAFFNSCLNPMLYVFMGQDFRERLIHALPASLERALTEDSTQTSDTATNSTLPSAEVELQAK
# [1] = biological target: T2, N-formyl peptide receptor 2 (Homo sapiens, UniProt P25090); assay: Agonist activity at human FPR2 expressed in HEK 293 cells co-expressing Galpha15 measured every 1.5 sec for 80 sec by Fluo-4 NW staining based scanning fluorometric method; format: cell-based, HEK293
# T2 sequence (P25090 whole entry): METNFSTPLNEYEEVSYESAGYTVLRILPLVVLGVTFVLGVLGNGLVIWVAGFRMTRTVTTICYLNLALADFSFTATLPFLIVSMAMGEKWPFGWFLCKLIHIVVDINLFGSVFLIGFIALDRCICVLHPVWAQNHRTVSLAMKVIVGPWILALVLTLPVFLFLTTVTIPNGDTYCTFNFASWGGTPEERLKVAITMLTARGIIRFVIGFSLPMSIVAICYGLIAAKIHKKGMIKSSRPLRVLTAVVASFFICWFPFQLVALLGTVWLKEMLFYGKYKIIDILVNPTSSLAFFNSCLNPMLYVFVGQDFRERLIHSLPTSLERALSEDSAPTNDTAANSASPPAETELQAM
# Procedure, shortened: (§1)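 HEK293 cells were transiently co-transfected with FPR plus Gα15 (Lipofectamine 2000), then reseeded after 24 h on poly-D-lysine plates and grown one more day. Cells were loaded with Fluo-4 NW for 45 min at 37°C. Compound was added and fluorescence (ex 485/em 525 nm) read for 80 s at 1.5 s intervals. Response = maximal peak minus basal.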
# [2] = In vivo […] in mouse assessed as reduction in LPS-induced neutrophil infiltration in BALF cells at 1 mg/kg, po relative to control; format: functional
# Procedure, shortened: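 Mice were given LPS and dosed orally at 1 mg/kg. Neutrophils in BALF were counted, and percent inhibition was calculated.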
# [3] = biological target: T3, Formyl peptide receptor 2 (Mus musculus, UniProt O88536); assay: Agonist activity at mouse FPR2 expressed in HEK 293 cells co-expressing Galpha15 measured every 1.5 sec for 80 sec by Fluo-4 NW staining based scanning fluorometric method; format: cell-based, HEK293; procedure, shortened: as §1
# T3 sequence (O88536 whole entry): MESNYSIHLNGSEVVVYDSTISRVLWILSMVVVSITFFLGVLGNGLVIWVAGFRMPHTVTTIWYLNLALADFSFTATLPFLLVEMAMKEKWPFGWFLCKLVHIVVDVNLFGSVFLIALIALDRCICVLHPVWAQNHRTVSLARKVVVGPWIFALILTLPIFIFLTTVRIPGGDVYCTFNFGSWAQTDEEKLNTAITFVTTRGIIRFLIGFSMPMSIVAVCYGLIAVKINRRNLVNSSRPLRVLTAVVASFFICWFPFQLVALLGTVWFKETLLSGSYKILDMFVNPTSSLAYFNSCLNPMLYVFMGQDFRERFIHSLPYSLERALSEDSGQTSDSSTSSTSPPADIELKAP
# Cytochrome P450 3A4 = Cytochrome P450 3A4 (Homo sapiens, UniProt P08684); assay: Inhibition of recombinant human CYP3A4; format: ADME
# Cytochrome P450 3A4, sequence (P08684 whole entry): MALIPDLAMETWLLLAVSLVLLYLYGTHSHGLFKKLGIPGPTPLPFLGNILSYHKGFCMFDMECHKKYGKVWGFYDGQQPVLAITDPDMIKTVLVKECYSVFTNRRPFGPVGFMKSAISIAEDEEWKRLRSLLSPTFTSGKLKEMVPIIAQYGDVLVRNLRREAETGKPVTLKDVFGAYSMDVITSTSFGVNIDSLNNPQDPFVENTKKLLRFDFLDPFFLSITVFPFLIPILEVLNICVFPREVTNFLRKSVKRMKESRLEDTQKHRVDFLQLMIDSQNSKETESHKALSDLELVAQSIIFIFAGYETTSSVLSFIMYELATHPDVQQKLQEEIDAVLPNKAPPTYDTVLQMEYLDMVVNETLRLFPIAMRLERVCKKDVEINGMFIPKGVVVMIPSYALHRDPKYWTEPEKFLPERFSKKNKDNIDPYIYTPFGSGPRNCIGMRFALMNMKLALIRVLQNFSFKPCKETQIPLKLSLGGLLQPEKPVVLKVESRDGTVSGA
# Mus musculus [4] = assay: Cardioprotective activity in C57BL/6 mouse model of LAD coronary artery ligation-induced myocardial infarction assessed as reduction in scar length at 0.3 mg/kg, po and measured after 28 days relative to control; format: functional, organism-based; conditions: time 28.0 day
# Procedure, shortened: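 Male C57BL/6 mice (10-12 weeks) underwent permanent LAD ligation under ketamine/xylazine, with shams having an untightened suture. Compound (0.3 mg/kg/d) or vehicle was given by oral gavage once daily (5 mL/kg) from post-MI day 4 for 24 days. Endpoints were taken at 28 days post-MI; scar length was quantified from LV cross sections.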
# Mus musculus [5] = assay: Cardioprotective activity in C57BL/6 mouse model of LAD coronary artery ligation-induced myocardial infarction assessed as reduction in LV chamber area at 100 mg/kg, po and measured after 28 days; format: functional, organism-based; conditions: time 28.0 day
# Procedure, shortened: (§2)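 Male C57BL/6 mice (10-12 weeks) underwent permanent LAD ligation. Captopril was given in drinking water (~100 mg/kg/day). Endpoints were taken at 28 days post-MI, with histomorphometry of LV cross sections for scar length.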
# Mus musculus [6] = assay: Cardioprotective activity in C57BL/6 mouse model of LAD coronary artery ligation-induced myocardial infarction assessed as reduction in heart weight at 100 mg/kg, po and measured after 28 days; format: functional, organism-based; conditions: time 28.0 day; procedure, shortened: as §2
Compound,EC50 (fMet-Leu-Phe receptor) [nM],EC50 [1] [nM],further results
COc1cc(F)c([C@@H]2CNC(=O)[C@H]2NC(=O)Nc2ccc(Cl)cc2)c(F)c1,120,,
COc1ccc([C@@H]2CNC(=O)[C@H]2NC(=O)Nc2ccc(F)cc2)cc1,,0.085,
COc1cc(F)c([C@@H]2CNC(=O)[C@H]2NC(=O)Nc2ccccc2F)c(F)c1,,43,
COc1ccc([C@@H]2NC(=O)[C@H]2NC(=O)Nc2ccc(Cl)cc2)cc1 (racemic),> 10000,> 100,
COc1ccc([C@@H]2CNC(=O)[C@@H]2NC(=O)Nc2ccc(Cl)cc2)cc1 (racemic),,0.91,
COc1ccc([C@@H]2CNC(=O)[C@H]2NC(=O)Nc2ccc(F)cc2)cc1F,,0.9,
COc1cc(F)c([C@@H]2CNC(=O)[C@H]2NC(=O)Nc2ccc(F)cc2)cc1F,17,,
COc1ccc([C@@H]2CNC(=O)[C@H]2NC(=O)Nc2ccc(F)cc2)c(C)c1,,1.6,
COc1ccc(CC(NC(=O)Nc2ccc(Cl)cc2)C(N)=O)cc1 (racemic),> 10000,3.6,
COc1cc(F)c([C@@H]2CNC(=O)[C@H]2NC(=O)Nc2ccc(C)cc2)c(F)c1,,2,
COc1cc(F)c([C@@H]2CNC(=O)[C@H]2NC(=O)Nc2ccc(C)c(O)c2)c(F)c1,1000,0.078,inhibition in vivo at 1 mg/kg [2]: 55%; EC50 [3]: 0.63 nM; IC50 (Cytochrome P450 3A4): > 20000 nM
"COc1ccc(C2CNC(=O)C2NC(=O)Nc2ccc(Cl)cc2)cc1 (single isomer, unassigned; (-))",,4.6,
COc1cc(F)c([C@@H]2CNC(=O)[C@H]2NC(=O)Nc2ncc(Cl)s2)c(F)c1,,1.9,
COc1ccc([C@H]2CNC(=O)[C@@H]2NC(=O)Nc2ccc(Cl)cc2)cc1,,34,
COc1cnc([C@@H]2CNC(=O)[C@H]2NC(=O)Nc2ccc(F)cc2)c(F)c1,190,,
COc1ccc([C@@H]2CCNC(=O)[C@H]2NC(=O)Nc2ccc(Cl)cc2)cc1 (racemic),,0.11,
COc1ccc([C@@H]2CNC(=O)[C@H]2NC(=O)Nc2ccc(Cl)cc2)cc1 (racemic),,0.18,
CCOc1cc(F)c([C@@H]2CNC(=O)[C@H]2NC(=O)Nc2ccc(F)cc2)c(F)c1,,14,
COc1ccc([C@@H]2CNC(=O)[C@H]2NC(=O)Nc2ccc(Cl)cc2)cc1,,0.092,
COc1cc(F)c([C@@H]2CNC(=O)[C@H]2NC(=O)Nc2ccc(F)cc2)c(F)c1,280,0.14,inhibition in vivo at 1 mg/kg [2]: 97%; EC50 [3]: 1.5 nM; IC50 (Cytochrome P450 3A4): > 20000 nM
COc1cc(F)c([C@@H]2CNC(=O)[C@H]2NC(=O)Nc2ccc(F)c(F)c2)c(F)c1,820,,inhibition in vivo at 1 mg/kg [2]: 4.9%; EC50 [3]: 8.5 nM; IC50 (Cytochrome P450 3A4): > 20000 nM

Compound,EC50 (fMet-Leu-Phe receptor) [nM],EC50 [1] [nM],further results
COc1ccc(CC(CO)NC(=O)Nc2ccc(Cl)cc2)cc1 (racemic),,6.8,
CCc1cc(F)c([C@@H]2CNC(=O)[C@H]2NC(=O)Nc2ccc(F)cc2)c(F)c1,,5.8,
COc1cc(F)c([C@@H]2CNC(=O)[C@H]2NC(=O)Nc2ccc(Cl)cn2)c(F)c1,,4.5,
C[C@H](CS)C(=O)N1CCC[C@H]1C(=O)O,,,Activity (Mus musculus [4]): inactive; Activity (Mus musculus [5]): Active; Activity (Mus musculus [6]): Active
N#Cc1cc(F)c([C@@H]2CNC(=O)[C@H]2NC(=O)Nc2ccc(F)cc2)c(F)c1,40000,9.7,
"COc1ccc(C2CNC(=O)C2NC(=O)Nc2ccc(Cl)cc2)cc1 (single isomer, unassigned; (+))",,0.9,
COc1cc(F)c([C@@H]2CNC(=O)[C@H]2NC(=O)Nc2ccc(Cl)s2)c(F)c1,1200,,inhibition in vivo at 1 mg/kg [2]: 84%; EC50 [3]: 1.4 nM; IC50 (Cytochrome P450 3A4): 5600 nM
CNc1cc(F)c([C@@H]2CNC(=O)[C@H]2NC(=O)Nc2ccc(F)cc2)c(F)c1,,1.4,
COc1ccc([C@@H]2CNC(=O)[C@H]2NC(=O)Nc2ccc(F)cc2)c(Cl)c1,,4,
COc1cc(F)c([C@@H]2CNC(=O)[C@H]2NC(=O)Nc2cc(C)ns2)c(F)c1,290,,
COc1cc(F)c([C@@H]2CNC(=O)[C@H]2NC(=O)Nc2ccc(Cl)c(O)c2)c(F)c1,40,0.05,
COc1cc(F)c([C@@H]2CNC(=O)[C@H]2NC(=O)Nc2cc3ccccc3s2)c(F)c1,3000,,
COc1ccc([C@@H]2NC(=O)[C@@H]2NC(=O)Nc2ccc(Cl)cc2)cc1 (racemic),> 10000,12,
O=C(Nc1ccc(F)cc1)N[C@@H]1C(=O)NC[C@H]1c1ccc(Cl)cc1F,29,3.1,
COc1cc(F)c([C@@H]2CNC(=O)[C@H]2NC(=O)Nc2ccc(F)c(O)c2)c(F)c1,72,0.087,
COc1ccc(CC(NC(=O)Nc2ccc(Cl)cc2)C(=O)O)cc1 (racemic),,31,
COc1ccc(CC(C)NC(=O)Nc2ccc(Cl)cc2)cc1 (racemic),,23,
COc1cc(F)c([C@@H]2CNC(=O)[C@H]2NC(=O)Nc2ccc(C#N)cc2)c(F)c1,350,,
COc1cc(F)c([C@@H]2CNC(=O)[C@H]2NC(=O)Nc2cccc(F)c2)c(F)c1,1700,,
COc1ccc(CCNC(=O)Nc2ccc(Cl)cc2)cc1,,990,
COc1cc(F)c([C@@H]2CNC(=O)[C@H]2NC(=O)Nc2ccc(Br)cc2)c(F)c1,96,0.19,
